One may read the IC50 as the point on the concentration scale where inhibition reaches its midpoint. A lower IC50 goes with inhibition by little substance.

A value given as a limit tells only on which side of the number the result lay.

Here are results for 21 compounds from ChEMBL document CHEMBL1140159, “Gedunin, a novel hsp90 inhibitor: semisynthesis of derivatives and preliminary structure-activity relationships” (J Med Chem, 2008).

Test [1] has as its system MCF7. Nature of the test: Antiproliferative activity against human MCF7 cells after 72 hrs. The note with it: MCF7, 72 h. The format is functional, cell-based. Put shortly: (§1)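 Cells were grown in a 1:1 Advanced DMEM/F12 mix with nonessential amino acids, 2 mM L-glutamine, penicillin/streptomycin and 10% FBS at 37 °C and 5% CO₂. They were seeded at 2000/well and left to attach overnight, then dosed over a concentration range (1% DMSO final) for 72 h. Viable cells were read by MTS/PMS, normalised to 1% DMSO controls (100%), and IC50 was taken from a nonlinear dose–response fit; three experiments, each in triplicate.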

Test [2] relates to SK-BR-3. Briefly: Antiproliferative activity against human SKBr3 cells after 72 hrs. The format is functional, cell-based. The note with it: SK-BR-3, 72 h. An outline of the steps:
as §1

As for `CCO/N=C1\C=C[C@]2(C)[C@H]3CC[C@@]4(C)[C@@H](c5ccoc5)OC(=O)[C@H]5O[C@]54[C@]3(C)[C@H](OC(C)=O)C[C@H]2C1(C)C`, the IC50 in test [1] and in test [2] was more than 100 µM each time.
Take `CO/N=C1\C=C[C@]2(C)[C@H]3CC[C@@]4(C)[C@@H](c5ccoc5)OC(=O)[C@H]5O[C@]54[C@]3(C)[C@H](OC(C)=O)C[C@H]2C1(C)C`: the IC50 in test [1] and in test [2] was more than 100 µM each time.
For the compound `CC1(C)C(=O)C=C[C@]2(C)[C@H]3CC[C@@]4(C)[C@@H](c5ccoc5)OC(=O)[C@H]5O[C@]54[C@]3(C)C(=O)C[C@@H]12`, the half-inhibitory concentration (IC50) in test [1] was found to be 10.9 µM; in test [2], 4.49 µM.
The like results for `CC(=O)O[C@@H]1C[C@H]2C(C)(C)C(O)C=C[C@]2(C)[C@H]2CC[C@@]3(C)C(c4ccoc4)OC(=O)[C@H]4O[C@]43[C@@]21C` (single isomer, unassigned) were, in that order, 54.3 µM and 47.7 µM.
As for `CC(=O)OC1C=C[C@]2(C)[C@H]3CC[C@@]4(C)C(c5ccoc5)OC(=O)[C@H]5O[C@]54[C@]3(C)[C@H](OC(C)=O)C[C@H]2C1(C)C` (single isomer, unassigned), the half-maximal inhibitory concentration (IC50) in test [1] and in test [2] was more than 100 µM in each case.
`CC1(C)C(=O)C=C[C@]2(C)[C@H]3CC[C@@]4(C)[C@@H](c5ccoc5)OC(=O)[C@H]5O[C@]54[C@]3(C)[C@H](OCc3ccccc3)C[C@@H]12`: the IC50 in test [1] and in test [2] was more than 100 µM in each case.
As for `CC(=O)O[C@@H]1C[C@H]2C(C)(C)C(=O)C(O)C(O)[C@]2(C)[C@H]2CC[C@@]3(C)[C@@H](c4ccoc4)OC(=O)[C@H]4O[C@]43[C@@]21C` (some centres not stated), the IC50 in test [1] and in test [2] was more than 100 µM throughout.
Turning to `CCC(=O)O[C@@H]1C[C@H]2C(C)(C)C(=O)C=C[C@]2(C)[C@H]2CC[C@@]3(C)[C@@H](c4ccoc4)OC(=O)[C@H]4O[C@]43[C@@]21C`, the half-inhibitory concentration (IC50) in test [1] and in test [2] was more than 100 µM each time.
`CO[C@@H]1C[C@H]2C(C)(C)C(=O)C=C[C@]2(C)[C@H]2CC[C@@]3(C)[C@@H](c4ccoc4)OC(=O)[C@H]4O[C@]43[C@@]21C`: the 50% inhibitory concentration (IC50) in test [1] was 38.9 µM; in test [2] it was 13 µM.
For `CC1(C)C(=O)C=C[C@]2(C)[C@H]3CC[C@@]4(C)[C@@H](c5ccoc5)OC(=O)[C@H]5O[C@]54[C@]3(C)[C@H](OC(N)=O)C[C@@H]12`, in that order: 9.79 µM and 7.05 µM.
For `CCCO[C@@H]1C[C@H]2C(C)(C)C(=O)C=C[C@]2(C)[C@H]2CC[C@@]3(C)[C@@H](c4ccoc4)OC(=O)[C@H]4O[C@]43[C@@]21C`, in that order: 37.3 µM and 18.1 µM.
For `CC1(C)C(=O)C=C[C@]2(C)[C@H]3CC[C@@]4(C)[C@H](c5ccoc5)OC(=O)[C@H]5O[C@]54[C@]3(C)[C@H](O)C[C@@H]12` [DEACETYLGEDUNIN], in that order: 29 µM and 21.1 µM.
For the compound `CC(=O)O[C@@H]1C[C@H]2C(C)(C)/C(=N/OCc3ccccc3)C=C[C@]2(C)[C@H]2CC[C@@]3(C)[C@@H](c4ccoc4)OC(=O)[C@H]4O[C@]43[C@@]21C`, the 50% inhibitory concentration (IC50) in test [1] and in test [2] was more than 100 µM each time.
Turning to `CC1(C)C(=O)[C@H]2O[C@H]2[C@]2(C)[C@H]3CC[C@@]4(C)C(c5ccoc5)OC(=O)[C@H]5O[C@]54[C@]3(C)[C@H](O)C[C@@H]12` (single isomer, unassigned), the IC50 in test [1] and in test [2] was more than 100 µM throughout.
For the compound `CC(=O)O[C@@H]1C[C@H]2C(C)(C)C(=O)C=C[C@]2(C)[C@H]2CC[C@@]3(C)[C@H](c4ccoc4)OC(=O)[C@H]4O[C@]43[C@@]21C` [GEDUNIN], the IC50 in test [1] amounted to 8.84 µM; in test [2], 3.22 µM.
The like results for `CC(=O)O[C@@H]1C[C@H]2C(C)(C)C(O)C=C[C@]2(C)[C@H]2CC[C@@]3(C)C(c4ccoc4)OC(O)[C@H]4O[C@]43[C@@]21C` (single isomer, unassigned) were, in that order, 47.7 µM and 82.4 µM.
Regarding `CC(=O)O[C@@H]1C[C@H]2C(C)(C)/C(=N/O)C=C[C@]2(C)[C@H]2CC[C@@]3(C)[C@@H](c4ccoc4)O/C(=N\O)[C@H]4O[C@]43[C@@]21C`, the IC50 in test [1] is 33.2 µM; in test [2], 26.5 µM.
For `CC(=O)O[C@@H]1C[C@H]2C(C)(C)C(=O)CC[C@]2(C)[C@H]2CC[C@@]3(C)[C@@H](c4ccoc4)OC(=O)[C@H]4O[C@]43[C@@]21C`, in that order: more than 100 µM and more than 100 µM.
The like results for `CCO[C@@H]1C[C@H]2C(C)(C)C(=O)C=C[C@]2(C)[C@H]2CC[C@@]3(C)[C@@H](c4ccoc4)OC(=O)[C@H]4O[C@]43[C@@]21C` were, in that order, 14.8 µM and 12.1 µM.
The like results for `CC(=O)O[C@@H]1C[C@H]2C(C)(C)C(=O)C3OC(C)(C)OC3[C@]2(C)[C@H]2CC[C@@]3(C)C(c4ccoc4)OC(=O)[C@H]4O[C@]43[C@@]21C` (single isomer, unassigned) were, in that order, more than 100 µM and more than 100 µM.
With `CC(=O)O[C@@H]1C[C@H]2C(C)(C)C(O)CC[C@]2(C)[C@H]2CC[C@@]3(C)[C@@H](c4ccoc4)OC(O)[C@H]4O[C@]43[C@@]21C` (some centres not stated), the IC50 in test [1] and in test [2] was more than 100 µM in each case.
